In ChEMBL document CHEMBL2150969, “Design, synthesis and biological evaluation of nuclear receptor-degradation inducers” (Bioorg Med Chem, 2011) one finds Activity data, which are given here for eight compounds.

Calls of active or inactive are those of the source. The rule behind the calls is not given here.

The test system of one test is MCF7. The test is described as follows: Induction of ERalpha degradation in human MCF7 cells at 30 uM after 24 hrs by Western blot analysis. Format: functional, cell-based. Summed up: (§1)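 MCF-7 cells were kept in D-MEM with 10% FBS and penicillin/streptomycin, with 2 nM E2 as physiological agonist, at 37 °C under 5% CO2. Cells (1×10^6) were treated, lysed in SDS buffer and protein was BCA-normalized. Lysates ran on 10-20% SDS-PAGE and PVDF, blocked with 5% skim milk, then probed with rabbit polyclonal anti-ERα (1:200) and β-actin. Detection used HRP secondaries and ECL.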

Test [1] has as its target Baculoviral IAP repeat-containing protein 2 (Homo sapiens) (UniProt Q13490). The test is described as follows: Induction of cIAP1-mediated ERalpha degradation in human MCF7 cells at 1 to 30 uM after 24 hrs by Western blot analysis. Format: cell-based. Summed up: as §1
On the technique in general: Immunoblotting shows a protein as a band on a membrane.

Test [2] has the same target. The test is described as follows: Induction of FLAG-tagged cIAP1 expressed in human HT1080 cells assessed as RARalpha degradation at 10 uM after 6 hrs by Western blot analysis in presence of proteasome inhibitor MG132 added 30 mins prior to compound treatment. Format: cell-based. The following applies: HT-1080. The method in brief: (§2)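 HT-1080 cells were grown in RPMI 1640 with 10% heat-inactivated FBS at 37 °C under 5% CO2. Cells (1×10^6) were treated, then lysed in SDS buffer and protein was equalized by BCA. Lysates ran on 10-20% SDS-PAGE and went to PVDF, blocked with 5% skim milk/TBS-T. Blots were probed with anti-CRABP-II or anti-RARα plus β-actin, HRP secondaries, and ECL detection.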

Test [3] shares this target. The test is described as follows: Induction of FLAG-tagged cIAP1 expressed in human HT1080 cells assessed as CRABP-2 degradation at 1 to 30 uM after 24 hrs by Western blot analysis. Format: cell-based. The following applies: HT-1080. Summed up:
as §2

Test [4] has the same target. The test is described as follows: Induction of FLAG-tagged cIAP1 expressed in human HT1080 cells assessed as RARalpha degradation at 10 uM after 6 hrs by Western blot analysis in presence of RAR antagonist LE540 added 30 mins prior to compound treatment. The format is functional, cell-based. Conditions: HT-1080. The method in brief: as §2
For test [5] the target is unchanged. The test is described as follows: Induction of FLAG-tagged cIAP1 expressed in human HT1080 cells assessed as RARalpha degradation after 24 hrs by Western blot analysis. The format is cell-based. Conditions: HT-1080. Summed up: as §2
The target is the same in test [6]. The test is described as follows: Induction of FLAG-tagged cIAP1 expressed in human HT1080 cells assessed as RARalpha degradation at 10 uM after 24 hrs by Western blot analysis. The format is cell-based. Conditions: HT-1080. The method in brief: as §2
Test [7] relates to HT-1080. The test is described as follows: Induction of CRABP-2 degradation in human HT1080 cells at 10 uM after 24 hrs by Western blot analysis. Format: functional, cell-based. The method in brief: as §2
Test [8] concerns HT-1080. The test is described as follows: Induction of RARalpha degradation in human HT1080 cells at 10 uM after 24 hrs by Western blot analysis. Format: functional, cell-based. The method in brief:
as §2

Test [9] concerns the target Baculoviral IAP repeat-containing protein 2 (Homo sapiens) (UniProt Q13490). The test is described as follows: Induction of cIAP1-mediated ERalpha degradation in human MCF7 cells at 30 uM after 24 hrs by Western blot analysis. Format: cell-based. The method in brief:
as §1

The target is the same in test [10]. The test is described as follows: Induction of cIAP1-mediated AR degradation in human MCF7 cells at 30 uM after 24 hrs by Western blot analysis relative to control. Format: cell-based. Summed up:
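MCF-7 cells were grown in D-MEM with 10% FBS, penicillin/streptomycin and 10 nM DHT at 37 °C under 5% CO2. Cells (1×10^6) were treated, lysed in SDS buffer, and equal protein (by BCA) was run on 10-20% SDS-PAGE and transferred to PVDF. Blots were blocked in 5% skim milk/TBS-T, probed with mouse monoclonal anti-AR (1:200) and β-actin antibody, and read by ECL.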

For test [11] the target is unchanged. The test is described as follows: Induction of FLAG-tagged cIAP1 expressed in human HT1080 cells assessed as RARalpha degradation at 30 uM after 24 hrs by Western blot analysis. The format is cell-based. The following applies: HT-1080. The method in brief:
as §2

Chain of Baculoviral IAP repeat-containing protein 2 (Homo sapiens) (Q13490 whole entry): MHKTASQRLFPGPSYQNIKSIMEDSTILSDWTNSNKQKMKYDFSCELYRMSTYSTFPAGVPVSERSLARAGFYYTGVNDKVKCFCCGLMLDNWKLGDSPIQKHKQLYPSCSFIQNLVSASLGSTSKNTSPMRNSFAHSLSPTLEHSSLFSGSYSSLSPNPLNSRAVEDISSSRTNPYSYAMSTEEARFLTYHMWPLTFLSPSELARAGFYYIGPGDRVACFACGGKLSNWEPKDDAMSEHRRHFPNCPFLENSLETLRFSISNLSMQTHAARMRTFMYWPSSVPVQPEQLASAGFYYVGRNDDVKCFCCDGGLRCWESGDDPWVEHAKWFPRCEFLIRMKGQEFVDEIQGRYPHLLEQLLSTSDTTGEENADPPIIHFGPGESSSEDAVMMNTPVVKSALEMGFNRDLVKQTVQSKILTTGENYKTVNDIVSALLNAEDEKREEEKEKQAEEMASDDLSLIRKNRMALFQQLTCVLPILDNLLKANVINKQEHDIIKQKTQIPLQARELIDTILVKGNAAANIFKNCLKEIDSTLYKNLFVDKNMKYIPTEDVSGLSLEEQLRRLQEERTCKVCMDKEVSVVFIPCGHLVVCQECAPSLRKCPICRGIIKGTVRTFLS

As to `C[C@]12CC[C@@H]3c4ccc(O)cc4CC[C@H]3[C@@H]1CCC2=O`, the result with MCF7 was inactive.
For `CC(C)C[C@H](NC(=O)CCCc1ccccc1)C(=O)NCCOCCOCCNC(=O)CO/N=C1\CC[C@H]2[C@@H]3CCc4cc(O)ccc4[C@H]3CC[C@]12C`, the result in [1] was inactive.
In the case of `CC(C)C[C@H](NC(=O)[C@@H](O)[C@H](N)Cc1ccccc1)C(=O)NCCOCCOCCOCC(=O)NCCCOc1cc(/C=C/C(=O)c2cc(C(C)(C)C)cc(C(C)(C)C)c2)ccc1C(=O)O`, the result in [2], in test [3] and in [4] was inactive. Besides, in [5], the Activity entry was “Dose-dependent effect”.
As for `CC1=C(/C=C/C(C)=C/C=C/C(C)=C/C(=O)O)C(C)(C)CC/C1=N\OCC(=O)NCCOCCOCCOC(=O)[C@H](CC(C)C)NC(=O)[C@@H](O)[C@H](N)Cc1ccccc1`, the outcome in [6] was inactive. For the same compound, in the test with HT-1080 [7], the outcome was Active.
With `CC(C)C[C@H](NC(=O)CCCc1ccccc1)C(=O)NCCOCCOCCOCC(=O)NCCCOc1cc(/C=C/C(=O)c2cc(C(C)(C)C)cc(C(C)(C)C)c2)ccc1C(=O)O`, in the test on HT-1080 [8], the outcome was inactive.
Regarding `CC(C)C[C@H](NC(=O)[C@@H](O)[C@H](N)Cc1ccccc1)C(=O)NCCOCCOCCNC(=O)CO/N=C1\CC[C@H]2[C@@H]3CCc4cc(O)ccc4[C@H]3CC[C@]12C`, in test [9], the result was Active.
Consider `CNC(=O)[C@H](CC(C)C)NC(=O)[C@@H](O)[C@H](N)Cc1ccccc1`, for which the result in test [10] was Active. Moreover, the outcome in test [11] and in test [9] was inactive.
As for `CC(C)C[C@H](NC(=O)[C@@H](O)[C@H](N)Cc1ccccc1)C(=O)NCCOCCOCCOCC(=O)O[C@H]1CC[C@H]2[C@@H]3CC[C@H]4CC(=O)CC[C@]4(C)[C@H]3CC[C@]12C`, the result in test [10] was Active.
